One molecule from ChEMBL document CHEMBL3813647, “Discovery of an Orally Active and Liver-Targeted Prodrug of 5-Fluoro-2'-Deoxyuridine for the Treatment of Hepatocellular Carcinoma” (J Med Chem, 2016) can be followed below.

The test system of data set [1] is Mus musculus. As to the kind of experiment: Toxicity in KM mouse assessed as damage to kidney at 2 to 3 g/kg, administered through oral gavage after 15 days. Conditions: in vivo, 360 h.
The nature of data set [2]: Half life in dog plasma by HPLC-MS/MS analysis. In kind it is ADME, cell-free, Canis lupus familiaris. In a few lines: (§1)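 Compound at 1 μg/mL final in dog or human plasma, 37 °C. Sampled at 0–24 h and quenched with ice-cold MeOH containing internal standard. Parent measured by LC-MS/MS in ESI negative mode; t1/2 calculated from percent remaining versus 0 h.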
For data set [3], the system named is Liver. As to the kind of experiment: AUC (infinity) in Sprague-Dawley rat liver assessed as (S)-2-((R)-(((2R,3S,5R)-5-(5-fluoro-2,4-dioxo-3,4-dihydropyrimidin-1(2H)-yl)-3-hydroxytetrahydrofuran-2-yl)methoxy)(2-methylbenzyloxy)phosphorylamino)propanoate formation at 52.17 mg/kg administered through oral gavage measured up to 24 hrs by HPLC-MS/MS analysis. Conditions: in vivo. It is filed as ADME, organism-based. The arrangement: dose 52.17 mg/kg, route oral, time infinity. In a few lines:
(§2)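 Male Sprague-Dawley rats (220 ± 20 g), single gavage of 0.096 mmol/kg. FDUR was dosed in H2O; the prodrugs were dosed in 20% hydroxypropyl-β-cyclodextrin. n = 3 per time point, sampled at 0.25–24 h. Plasma (EDTA-K2, cardiac puncture) and freeze-clamped liver were homogenized in 20 mM EDTA-K2/70% MeOH. Analytes measured by HPLC-MS/MS in ESI negative mode.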

Data set [4] has as its system Mus musculus. In words: Toxicity in KM mouse assessed as weight loss at 2 to 3 mg/kg, administered through oral gavage after 1 to 5 days. It is filed as organism-based. As to conditions: in vivo, in the assay text read “2 to 3 g/kg” for “2 to 3 mg/kg”. In outline:
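Female KM mice (20 2 g), fasted overnight, 5 per group. Single oral gavage at 2 or 3 g/kg in 57% hydroxypropyl-β-cyclodextrin. Watched continuously for 4 h, intermittently to 24 h, then occasionally to day 15 for weight, appetite and behaviour. Mean body weight change tracked days 1–15. Organs examined macroscopically at sacrifice on day 15.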

Data set [5] relates to H22. As to the kind of experiment: Antitumor activity against mouse H22 cells implanted in KM mouse assessed as tumor growth inhibition at 260 mg/kg administered daily through oral gavage after 8 days. In kind it is functional. As to conditions: 192 h. In a few lines: (§3)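 Syngeneic H22 hepatoma: 2 × 10⁶ cells injected s.c. in the axilla (0.9% saline) of female KM mice, n = 10 per group. From day 2, daily oral gavage for 8 days. Test agent given in 35% PEG400; sorafenib suspended in 0.5% CMC-Na. Tumor weight taken on day 8; inhibition rate calculated versus the vehicle group.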

The subject of another data set is Plasma. In words: AUC (infinity) in Sprague-Dawley rat plasma assessed as (S)-2-((R)-(((2R,3S,5R)-5-(5-fluoro-2,4-dioxo-3,4-dihydropyrimidin-1(2H)-yl)-3-hydroxytetrahydrofuran-2-yl)methoxy)(2-methylbenzyloxy)phosphorylamino)propanoate formation at 52.17 mg/kg administered through oral gavage measured up to 24 hrs by HPLC-MS/MS analysis. It is filed as ADME, organism-based. The arrangement: dose 52.17 mg/kg, time infinity, route oral. Conditions: in vivo. In outline: as §2

The test system of data set [6] is H22. In words: Antitumor activity against mouse H22 cells implanted in KM mouse assessed as tumor growth inhibition at 130 mg/kg administered daily through oral gavage after 8 days. As to conditions: 192 h. In kind it is functional. In outline: as §3
Data set [7] concerns Liver. As to the kind of experiment: Cmax in Sprague-Dawley rat liver assessed as FDUR formation at 52.17 mg/kg administered through oral gavage measured up to 24 hrs by HPLC-MS/MS analysis. In kind it is ADME, organism-based. Details: dose 52.17 mg/kg, route oral. As to conditions: in vivo. In a few lines:
as §2

The test system of data set [8] is Liver. As to the kind of experiment: Drug metabolism in Sprague-Dawley rat liver S9 fraction assessed as FdUMP formation at 20 ug/mL preincubated for 5 mins followed by NADPH addition measured at 20 mins by HPLC-MS/MS analysis. In kind it is ADME, subcellular. Conditions: s9, 20 min. In outline: (§4)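 Rat liver S9 (10 mg/mL) incubated with compound at 20 μg/mL. Parent, intermediate A and FdUMP followed over time by HPLC-MS/MS. Negative control run without NADPH.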

Data set [9] is described as follows: Cytotoxicity against human LO2 cells assessed as reduction in cell viability after 72 hrs by MTT assay. In kind it is cell-based. As to conditions: L02, 72 h. In a few lines: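 Cells in RPMI-1640 with 10% FBS, seeded at 4 × 10³ per well and attached for 24 h. Compound (DMSO ≤0.5% final) added for 72 h at 37 °C, 5% CO2. Viability read by MTT. IC50 set against 0.5% DMSO-treated cells taken as 100% viable. Mean of two independent experiments, each run in triplicate.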
In general terms: Formazan colour is commonly taken as a measure of viable cells.

In data set [10] the test system is Liver. As to the kind of experiment: AUC (infinity) in Sprague-Dawley rat liver assessed as FDUR formation at 52.17 mg/kg administered through oral gavage measured up to 24 hrs by HPLC-MS/MS analysis. The arrangement: dose 52.17 mg/kg, route oral, time infinity. In kind it is ADME, organism-based. As to conditions: in vivo. In a few lines: as §2
The nature of data set [11]: Ratio of FDUR AUC (infinity) in Sprague-Dawley rat liver to FDUR AUC (infinity) in Sprague-Dawley rat plasma at 52.17 mg/kg administered through oral gavage. It is filed as ADME, organism-based. As to conditions: other tissue.
For data set [12], the system named is Mus musculus. In words: Toxicity in KM mouse assessed as damage to lung at 2 to 3 g/kg, administered through oral gavage after 15 days. As to conditions: in vivo, 360 h.
Data set [13] is described as follows: Half life in human plasma by HPLC-MS/MS analysis. In kind it is ADME, cell-free. In outline: as §1
Data set [14] relates to Liver. As to the kind of experiment: Drug metabolism in Sprague-Dawley rat liver S9 fraction assessed as (S)-2-((R)-(((2R,3S,5R)-5-(5-fluoro-2,4-dioxo-3,4-dihydropyrimidin-1(2H)-yl)-3-hydroxytetrahydrofuran-2-yl)methoxy)(2-methylbenzyloxy)phosphorylamino)propanoate formation at 20 ug/mL after 20 mins by HPLC-MS/MS analysis in absence of NADPH. In kind it is ADME. As to conditions: s9, 20 min. In outline:
as §4

Consider `Cc1ccccc1CO[P@](=O)(N[C@@H](C)C(=O)OC(C)C)OC[C@H]1O[C@@H](n2cc(F)c(=O)[nH]c2=O)C[C@@H]1O`, for which the Activity entry in the data set on Mus musculus [1], in the data set with Mus musculus [4] and in the data set with Mus musculus [12] was “Non-toxic” throughout. For the same molecule, the half-life in data set [2] and in data set [13] was over 24 h in each case. Also, the AUC is 5509 ng·h/g in the data set on Liver [3], 316 ng·h/mL with Plasma and 1541 ng·h/g in the data set on Liver [10]. The inhibition in vivo (usually the share of the control response that was lost under treatment) at 260 mg/kg in the data set on H22 [5] came to 72.5%. Also, in the data set on H22 [6], the inhibition in vivo at 130 mg/kg turned out to be 61.7%. In addition, in the data set on Liver [7], the Cmax (commonly the maximum level reached in the sampled fluid or tissue) turned out to be 747 ng/g. Besides, the Drug metabolism entry in the data set on Liver [8] and in the data set with Liver [14] was “metabolite_detected” in each case. The IC50 (commonly the midpoint of a concentration-inhibition curve) in data set [9] was found to be 412 µM. The “Ratio AUC” value in data set [11] came out at 59.3.
